Rows were chosen to be rich in hits. Some 6.6% of all compounds tested hit in one or more screens of this group.
H69AR growth 86K: blocks growth of human H69AR lung tumor cells; 85,000 compounds, 6% hits; viability, % at 10 µM; H69AR lung tumor viability, ATP luminescence, 72 h; stronger effect = lower value; AID 598;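 active = viability at or below 40%; inactive = viability above 40%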;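 also: multidrug resistant small cell line overexpressing MRP-1 efflux transporter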
HUVEC prolif 384: inhibitors of human endothelial cell proliferation; HUVEC proliferation, CellTiter-Glo luminescence, 72 h; stronger effect = lower value; viability, % at 10 µM (by protocol); 86,000 compounds, 1.1% hits; AID 648;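 active = viability at or below 30%; inactive = viability above 30%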
Lung fibro prol: blocks proliferation of human lung fibroblasts | LL 47 human lung fibroblast viability, ATP luminescence; stronger effect = lower value | viability, % at 10 µM | 85,000 compounds, 1.1% hits | AID 719;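 active = viability at or below 50% in the single dose screen; inactive = viability above 50%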;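 also: compound exposure lasted 72 h before the ATP readout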
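Times – overnight cell rest, 72 h compound treatment at 37 °C · Test system – human lung fibroblast line LL 47, low passage · Amount – 1,150 cells in each well · Controls – cell-only wells, no compound · Doses – 0.1% DMSO in all compound wells · Measured by – CellTiter-Glo luminescence · Buffer or medium – IMEM plus 15% FBS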
Jurkat viability: reduces viability or proliferation of Jurkat cells. Jurkat E6.1 viability, ATP luminescence, 48 h. inhibition, % at 4 µM. 56,000 compounds, 1.2% hits;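 active = inhibition above the mean inhibition of all tested compounds plus 3 SD, cut at about 28% in these data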
Hits are given with their value.

Results for CCOC(=O)N1CCC(NC(=O)c2ccc3c(c2)N(C)CCS3)CC1 ?
H69AR growth 86K: 37; HUVEC prolif 384: inactive; Lung fibro prol: inactive; Jurkat viability: inactive

How did CCC(NC(=O)Nc1nccs1)(C(F)(F)F)C(F)(F)F do in these assays?
H69AR growth 86K: inactive; HUVEC prolif 384: inactive; Lung fibro prol: inactive

How did CC(=O)c1sc(Nc2nc(C)cc(C)n2)nc1C do in these assays?
H69AR growth 86K: 29; HUVEC prolif 384: inactive; Lung fibro prol: inactive

How did CC1CCc2sc3c(c2C1)c1ncnn1c(=O)n3CC(=O)c1ccc(Br)cc1 (centres undefined) do in these assays?
H69AR growth 86K: inactive; HUVEC prolif 384: inactive; Lung fibro prol: inactive; Jurkat viability: inactive

What do the screens show for `OCCN1CCN(C(c2cccs2)c2ccc3cccnc3c2O)CC1` (centres undefined)?
H69AR growth 86K: inactive; HUVEC prolif 384: inactive; Lung fibro prol: inactive; Jurkat viability: 53

Results for N#Cc1sc2nc(N3CCCCC3)c3c(c2c1N)CCCC3 ?
H69AR growth 86K: 23.0; HUVEC prolif 384: 7.4; Lung fibro prol: inactive

Results for O=C(CN1CCN(c2ccccc2)CC1)Nc1ccc(OCc2ccccc2)cc1 ?
H69AR growth 86K: inactive; HUVEC prolif 384: inactive; Lung fibro prol: inactive

Results for N#CC1=C(N)C(C#N)(C#N)[C@H](c2ccoc2)[C@H]2CN(Cc3ccccc3)CC=C12 ?
H69AR growth 86K: 4.0; HUVEC prolif 384: inactive; Lung fibro prol: inactive; Jurkat viability: inactive

How did CNC(=O)c1c(NC(=O)c2nc3ccccc3s2)sc2c1CCC2 do in these assays?
H69AR growth 86K: inactive; HUVEC prolif 384: inactive; Lung fibro prol: inactive; Jurkat viability: inactive

How did COc1ccc(/C(N)=N/OC(=O)c2cccc([N+](=O)[O-])c2)cc1 do in these assays?
H69AR growth 86K: inactive; HUVEC prolif 384: inactive; Lung fibro prol: inactive

Results for CCOC(=O)C1=C(N)n2c(s/c(=C\c3cccs3)c2=O)=C(C(=O)OCC)C1c1cccs1 (centres undefined) ?
H69AR growth 86K: 29; HUVEC prolif 384: inactive; Lung fibro prol: inactive; Jurkat viability: 86

How did N#C/C(=C\c1cccc(Cl)c1)c1n[nH]c(Cn2cncn2)n1 do in these assays?
H69AR growth 86K: inactive; HUVEC prolif 384: inactive; Lung fibro prol: inactive

How did O=C(O)c1ccccc1C(=O)N(Cc1ccccc1)Cc1ccccc1 do in these assays?
H69AR growth 86K: inactive; HUVEC prolif 384: inactive; Lung fibro prol: inactive

How did Cc1csc(SCC(=O)N2CCN(S(=O)(=O)c3ccc(Cl)cc3)CC2)n1 do in these assays?
H69AR growth 86K: inactive; HUVEC prolif 384: inactive; Lung fibro prol: inactive; Jurkat viability: inactive

Results for Cc1ccc(OCc2n[nH]c(=S)n2C2CCCCC2)cc1 ?
H69AR growth 86K: 37; HUVEC prolif 384: inactive; Lung fibro prol: inactive

Results for CCOc1ccccc1NC(=O)c1nc[nH]c1C(=O)Nc1ccccc1OCC ?
H69AR growth 86K: inactive; HUVEC prolif 384: inactive; Lung fibro prol: inactive; Jurkat viability: inactive

Results for CC(C)(C)c1ccc(C(O)CCCN2CCC(C(O)(c3ccccc3)c3ccccc3)CC2)cc1 (centres undefined) ?
H69AR growth 86K: 0.8; HUVEC prolif 384: 2.4; Lung fibro prol: 2.6

How did CCCC(=O)Nc1ccc(S(=O)(=O)N2CCOCC2)cc1 do in these assays?
H69AR growth 86K: inactive; HUVEC prolif 384: inactive; Lung fibro prol: inactive

How did CC(C)(C)NS(=O)(=O)c1ccc2nc(NC(=O)Cc3cccs3)sc2c1 do in these assays?
H69AR growth 86K: 28; HUVEC prolif 384: inactive; Lung fibro prol: inactive; Jurkat viability: inactive

What do the screens show for `COc1ccccc1N1CCN(CC(=O)Nc2cc(C)nn2-c2nc(C)cc(C)n2)CC1`?
H69AR growth 86K: 18.7; HUVEC prolif 384: inactive; Lung fibro prol: 37.3

What do the screens show for `COc1ccc2cc(CN(C(=O)Nc3ccccc3OC)C3CCCC3)c(=O)[nH]c2c1`?
H69AR growth 86K: 25; HUVEC prolif 384: inactive; Lung fibro prol: inactive; Jurkat viability: inactive

What do the screens show for `COc1ccc(O)c(-c2[nH]ncc2C(=O)c2ccccc2C)c1`?
H69AR growth 86K: inactive; HUVEC prolif 384: inactive; Lung fibro prol: inactive

How did Cc1ccc2[nH]c(=O)c(CN(Cc3ccco3)C(=O)c3cccs3)cc2c1 do in these assays?
H69AR growth 86K: inactive; HUVEC prolif 384: inactive; Lung fibro prol: inactive; Jurkat viability: inactive

What do the screens show for `O=S(=O)(CCSc1nc2ccccc2o1)c1nc2ccccc2s1`?
H69AR growth 86K: inactive; HUVEC prolif 384: 11.8; Lung fibro prol: 6.2; Jurkat viability: 63.9

Results for Cc1ccc(C2=[N+]([O-])C3(CCCCC/C3=N\NC(N)=S)N(O)C2(C)C)o1 (centres undefined) ?
H69AR growth 86K: inactive; HUVEC prolif 384: inactive; Lung fibro prol: inactive

What do the screens show for `O=C1Cn2c(nc3ccccc32)N1c1cccc(C(F)(F)F)c1`?
H69AR growth 86K: inactive; HUVEC prolif 384: inactive; Lung fibro prol: inactive

Results for N#Cc1cc2c(nc1SCC(=O)Nc1sc3c(c1C#N)CCC3)CCCCC2 ?
H69AR growth 86K: 20; HUVEC prolif 384: inactive; Lung fibro prol: inactive; Jurkat viability: inactive

Results for Cc1ccc(S(=O)(=O)N2CCCC(C(=O)Nc3ccc(NC(=O)c4ccccn4)cc3)C2)cc1 (centres undefined) ?
H69AR growth 86K: 21; HUVEC prolif 384: inactive; Lung fibro prol: inactive

What do the screens show for `COCCCn1c(SCC(=O)Nc2sc3c(c2C#N)CCCC3)nnc1-c1ccncc1`?
H69AR growth 86K: inactive; HUVEC prolif 384: inactive; Lung fibro prol: inactive

How did Cc1ccc(C(=O)CSC2=C(C#N)C(c3ccco3)C3=C(CCCC3=O)N2)cc1 (centres undefined) do in these assays?
H69AR growth 86K: 18.6; HUVEC prolif 384: inactive; Lung fibro prol: inactive

How did C=C(C)COc1ccc(-c2nc(N)ncc2Oc2ccccc2OC)c(O)c1 do in these assays?
H69AR growth 86K: inactive; HUVEC prolif 384: inactive; Lung fibro prol: inactive; Jurkat viability: inactive

How did Cn1cc(-c2nnc(-c3ccccc3)o2)c2ccccc21 do in these assays?
H69AR growth 86K: inactive; HUVEC prolif 384: 18; Lung fibro prol: inactive

How did COc1ccc2c(c1)c(=O)oc1cc(OCC(=O)NC3CCCCC3)ccc12 do in these assays?
H69AR growth 86K: 19; HUVEC prolif 384: inactive; Lung fibro prol: inactive

What do the screens show for `O=C(N1CCN(c2ccccn2)CC1)N1c2ccccc2Sc2ccccc21`?
H69AR growth 86K: 34.2; HUVEC prolif 384: 26.1; Lung fibro prol: inactive; Jurkat viability: 69.3

Results for CN(C)CC(C(=O)c1ccccc1)c1ccccc1 (centres undefined) ?
H69AR growth 86K: 0.1; HUVEC prolif 384: inactive; Lung fibro prol: 17.3; Jurkat viability: 101.2

Results for O=c1[nH]c2cc3c(cc2cc1C(c1nnnn1C1CCCCC1)N1CCSCC1)OCCO3 (centres undefined) ?
H69AR growth 86K: 2.0; HUVEC prolif 384: inactive; Lung fibro prol: 28; Jurkat viability: inactive

Results for Cc1cc2c(c(=O)n1Cc1cccnc1)C(c1cccs1)C(C#N)=C(N)O2 (centres undefined) ?
H69AR growth 86K: 32; HUVEC prolif 384: inactive; Lung fibro prol: inactive

Results for Cc1noc(C)c1COc1ccc(C(=O)OCC(=O)NC2CCCCC2C)cc1 (centres undefined) ?
H69AR growth 86K: inactive; HUVEC prolif 384: inactive; Lung fibro prol: inactive

Compound activity: PubChem BioAssay, several laboratories
